Measured values taken from ChEMBL document CHEMBL4229342, “Synthesis of novel proxyphylline derivatives with dual Anti-Candida albicans and anticancer activity” (Eur J Med Chem, 2018).
The source made the active and inactive calls. The rule behind the calls is not given here.

Tests used:
[1] = system: Candida albicans; experiment: Induction of apoptosis in Candida albicans ATCC 90028 protoplast assessed as early apoptotic cells at 20 uM after 48 hrs Annexin V-FITC/propidium iodide staining based flow cytometric analysis (reference value: 3.00 +/- 1.65%); assay type: functional
[2] = system: Galleria mellonella; experiment: Toxicity in Candida albicans ATCC 90028 infected Galleria mellonella larvae infected with 20 uM compound pre-treated cell suspensions assessed as improvement in larvae health index scores incubated in dark for 144 hrs at 30 degC and measured every 24 hrs; assay type: organism-based; conditions: in vivo
[3] = system: Candida albicans; experiment: Ratio of MFC for fungicidal activity against Candida albicans ATCC 90028 assessed as reduction in cell viability in RPMI medium in presence of sorbitol to MFC for fungicidal activity against Candida albicans ATCC 90028 assessed as reduction in cell viability in RPMI medium in absence of sorbitol; assay type: functional
[4] = system: Candida albicans; experiment: Induction of chitinase release in Candida albicans ATCC 90028 assessed as p-nitrophenyl release from N-acetyl-beta-D-glucosaminide at 20 uM by chitinolytic activity assay; assay type: functional, organism-based
[5] = system: Candida albicans; experiment: Induction of apoptosis in Candida albicans ATCC 90028 protoplast assessed as necrotic cells at 20 uM after 48 hrs Annexin V-FITC/propidium iodide staining based flow cytometric analysis (reference value: 0.33 +/- 0.20%); assay type: functional
[6] = system: Candida albicans; experiment: Induction of apoptosis in Candida albicans ATCC 90028 protoplast assessed as viable cells at 20 uM after 48 hrs Annexin V-FITC/propidium iodide staining based flow cytometric analysis (reference value: 96.38 +/- 2.05%); assay type: functional
[7] = system: Candida albicans; experiment: Inhibition of biofilm formation of Candida albicans ATCC 90028 at 20 uM […] by XTT assay; assay type: functional
[8] = system: Candida albicans; experiment: Effect on dilpoid nuclei level in Candida albicans ATCC 90028 planktonic forms at 0.03 ug/ml by ethidium bromide staining based gel electrophoresis and confocal laser scanning microscopy; assay type: functional, organism-based
[9] = system: Candida albicans; experiment: Antibiofilm activity in Candida albicans ATCC 90028 assessed as cell membrane lysis at 248 uM after 18 hrs by acridine orange/ethidium bromide staining-based confocal laser scanning fluorescence microscopic analysis; assay type: functional, organism-based
How it was run: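 Unfixed biofilm cells were dual-stained in situ with acridine orange and ethidium bromide, each at 100 µg/mL. Confocal fluorescence and DIC imaging scored green AO nuclei, crescent-shaped chromatin, reddish-orange late apoptotic/necrotic cells and EB uptake, against untreated control biofilm. […]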

[10] = system: Candida albicans; experiment: Antifungal activity against Candida albicans ATCC 90028 infected in Galleria mellonella larvae infected with 31 uM compound pre-treated cell suspensions assessed as reduction in fungal burden in dark for 144 hrs at 30 degC and measured every 24 hrs by hematoxylin and eosin staining-based light microscopic analysis; assay type: functional, organism-based
[11] = system: Candida albicans; experiment: Antibiofilm activity in Candida albicans ATCC 90028 assessed as beta-glucan uniform distribution at 248 uM after 18 hrs by Congo red staining-based confocal laser scanning microscopic analysis; assay type: functional, organism-based
How it was run: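 Mature C. albicans biofilm cells were stained with 2% Congo Red to detect β-glucan exposure. They were imaged by confocal laser scanning microscopy as fluorescence and fluorescence/DIC overlays. Treated biofilms were compared with untreated control biofilm.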

| Compound | Activity [1] | Activity [2] | Ratio [3] | Activity [4] | Activity [5] | Activity [6] | inhibition at 20 µM [7] | Activity [8] | Activity [9] | Activity [10] | Activity [11] |
| --- | --- | --- | --- | --- | --- | --- | --- | --- | --- | --- | --- |
| CC(Cn1cnc2c1c(=O)n(C)c(=O)n2C)OCc1cn(CCCn2nc3c(Br)c(Br)c(Br)c(Br)c3n2)nn1 (stereo unspecified) | 2.87% | Toxic | 2 | inactive | 93.94% | 2.87% | 47% |  |  |  |  |
| CC(CN1c2ccccc2Sc2ccccc21)OC(=O)OC(C)Cn1cnc2c1c(=O)n(C)c(=O)n2C (stereo unspecified) |  |  |  |  |  |  |  | inactive | Active | Active | inactive |
